Consider 13 molecules from ChEMBL document CHEMBL1287758, “Synthesis of D- and L-tyrosine-chlorambucil analogs active against breast cancer cell lines” (Bioorg Med Chem Lett, 2010).

Holding throughout (format): functional, cell-based
A short description of test [1]: Cytotoxicity against estrogen receptor-negative human MDA-MB-436 cells by MTT assay. The procedure, abridged: (§1)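 MTT read-out after 72 h continuous exposure of human breast cancer cells to compound. Each assay run in duplicate; IC50 taken from three independent experiments and reported as mean SEM. Chlorambucil served as positive control.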
Background: Tetrazolium dyes change colour on reduction, which living cells bring about.

In another test the test system is MCF7. Description: Cytotoxicity against estrogen receptor-positive human MCF7 cells by MTT assay. The procedure, abridged: as §1
A further test concerns MDA-MB-468. Description: Cytotoxicity against estrogen receptor-negative human MDA-MB-468 cells by MTT assay. The procedure, abridged: as §1
The test system of a further test is MDA-MB-231. Description: Cytotoxicity against estrogen receptor-negative human MDA-MB-231 cells by MTT assay. The procedure, abridged: as §1
The mark [2] stands for this setting: Homo sapiens, MCF7, read-out: IC50.
Setting [3] is: Homo sapiens, MDA-MB-436, read-out: IC50.
Where [4] appears, read: Homo sapiens, MDA-MB-468, read-out: IC50.
Where [5] appears, read: Homo sapiens, MDA-MB-231, read-out: IC50.

As to `COC(=O)[C@H](Cc1ccc(O)cc1)NC(=O)CCCCCCCCCCNC(=O)CCCc1ccc(N(CCCl)CCCl)cc1`, the IC50 (as a rule, the concentration that inhibits the measured activity by half) in test [1] (mda-mb-436) is “Not Active”; with MCF7 (setting [2]), 67.9 µM; in the test on MDA-MB-468 (mda-mb-468), “Not Active”; in the test with MDA-MB-231 (mda-mb-231), “Not Active”.

Consider `O=C(CCCc1ccc(N(CCCl)CCCl)cc1)NCCCCCCCCCCC(=O)N[C@H](CO)Cc1ccc(O)cc1`, for which the IC50 result in test [1] (mda-mb-436) is “Not Active”; in the test with MCF7 (setting [2]), 19.4 µM; with MDA-MB-468 (mda-mb-468) it was “Not Active”; in the test with MDA-MB-231 (mda-mb-231), “Not Active”.

For the molecule `COC(=O)[C@@H](Cc1ccc(O)cc1)NC(=O)CCCCCCCCCCNC(=O)CCCc1ccc(N(CCCl)CCCl)cc1`, the IC50 entry with MCF7 (mcf7) and in the test on MDA-MB-231 (mda-mb-231) was “Not Active” each time.

On to `O=C(CCCc1ccc(N(CCCl)CCCl)cc1)NCCCCCCCCCCC(=O)N[C@@H](CO)Cc1ccc(O)cc1`, for which the values for the IC50 in the test on MCF7 (setting [2]) and in the test on MDA-MB-231 (mda-mb-231) were 16.3 µM and “Not Active”, respectively.

Turning to `O=C(CCCc1ccc(N(CCCl)CCCl)cc1)NCCCCCC(=O)N[C@@H](CO)Cc1ccc(O)cc1`, the IC50 in the test with MCF7 (setting [2]) is 67 µM.

Take `COC(=O)[C@H](Cc1ccc(O)cc1)NC(=O)CCCc1ccc(N(CCCl)CCCl)cc1`: the IC50 in test [1] (setting [3]) worked out at 15.4 µM; with MCF7 (setting [2]) it was 31.9 µM; in the test with MDA-MB-468 (setting [4]), 62.5 µM; in the test with MDA-MB-231 (setting [5]), 37.8 µM.

In the case of `O=C(CCCc1ccc(N(CCCl)CCCl)cc1)N[C@H](CO)Cc1ccc(O)cc1`, the IC50 turned out to be 24.4 µM in test [1] (setting [3]), 34.1 µM in the test on MCF7 (setting [2]), 55.1 µM in the test with MDA-MB-468 (setting [4]) and 39.6 µM with MDA-MB-231 (setting [5]).

`COC(=O)[C@H](Cc1ccc(O)cc1)NC(=O)CCCCCNC(=O)CCCc1ccc(N(CCCl)CCCl)cc1`: the IC50 in test [1] (setting [3]) was determined as 15 µM; with MCF7 (setting [2]), 25.4 µM; in the test with MDA-MB-468 (setting [4]), 59 µM; with MDA-MB-231 (setting [5]), 36.8 µM.

Take `O=C(CCCc1ccc(N(CCCl)CCCl)cc1)NCCCCCC(=O)N[C@H](CO)Cc1ccc(O)cc1`: the IC50 in test [1] (setting [3]) is 28.9 µM; with MCF7 (setting [2]), 62.2 µM; with MDA-MB-468 (setting [4]), 77.3 µM; in the test on MDA-MB-231 (setting [5]), 55.1 µM.

Regarding `COC(=O)[C@@H](Cc1ccc(O)cc1)NC(=O)CCCc1ccc(N(CCCl)CCCl)cc1`, the IC50 turned out to be 50 µM in the test with MCF7 (setting [2]) and 47.2 µM with MDA-MB-231 (setting [5]).

Regarding `O=C(CCCc1ccc(N(CCCl)CCCl)cc1)N[C@@H](CO)Cc1ccc(O)cc1`, the IC50 in the test with MCF7 (setting [2]) amounted to 31.4 µM; in the test on MDA-MB-231 (setting [5]), 29.8 µM.

With `COC(=O)[C@@H](Cc1ccc(O)cc1)NC(=O)CCCCCNC(=O)CCCc1ccc(N(CCCl)CCCl)cc1`, in the test with MCF7 (setting [2]), the IC50 is 152 µM.

As to `O=C(O)CCCc1ccc(N(CCCl)CCCl)cc1` [CHLORAMBUCIL], the IC50 in test [1] (setting [3]) was 132 µM; in the test with MCF7 (setting [2]), 130 µM; in the test with MDA-MB-468 (setting [4]), 147 µM; in the test with MDA-MB-231 (setting [5]), 137 µM.
